Only some compounds are listed: those with a hit (about 2.1% of all), similar ones and a draw of the others.
CHRM5 antagonist: blocks acetylcholine activation of human M5 receptor | P08912 | CHO-hM5 cells, Fluo-8 calcium fluorescence, ACh EC80 | inhibition, % at 3 µM | 360,000 compounds, 0.59% hits | AID 624040;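 active = inhibition above a per-plate cutoff, the mean of that plate's test compounds plus 3 SD, cut at about 27% in these data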
Target sequence (P08912 whole entry, looked up): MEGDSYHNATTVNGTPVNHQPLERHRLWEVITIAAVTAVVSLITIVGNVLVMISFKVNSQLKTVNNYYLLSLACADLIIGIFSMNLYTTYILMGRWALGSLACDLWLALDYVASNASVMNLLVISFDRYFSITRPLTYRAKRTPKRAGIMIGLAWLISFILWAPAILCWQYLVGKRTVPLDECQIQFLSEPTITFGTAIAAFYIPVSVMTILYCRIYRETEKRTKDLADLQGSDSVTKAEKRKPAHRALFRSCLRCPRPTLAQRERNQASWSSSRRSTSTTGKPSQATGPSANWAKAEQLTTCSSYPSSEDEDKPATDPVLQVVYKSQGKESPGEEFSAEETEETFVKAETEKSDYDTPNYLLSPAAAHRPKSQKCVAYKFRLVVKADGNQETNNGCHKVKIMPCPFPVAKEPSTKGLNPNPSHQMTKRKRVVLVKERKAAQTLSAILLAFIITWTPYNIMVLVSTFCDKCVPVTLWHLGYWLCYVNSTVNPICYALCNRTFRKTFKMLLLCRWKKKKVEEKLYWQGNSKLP
M1 antag: antagonists of human M1 muscarinic receptor | CHO-K1 hM1, Fluo-8 calcium fluorescence, ACh EC80 antagonist | inhibition, % at 3 µM | 360,000 compounds, 1.3% hits | AID 588852;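 active = percent inhibition above its own plate's cutoff, namely the mean of that plate's compound wells plus 3 SD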;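 also: peak over basal fluorescence ratio during 140 s after agonist addition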
M5 ag: agonists of human muscarinic M5 receptor (CHRM5) | P08912 | CHO-K1 hM5 cells, Fluo-8 calcium fluorescence; 0% DMSO wells, 100% maximal acetylcholine response | activation, % at 3 µM | 360,000 compounds, 0.19% hits | AID 624037;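 active = activation above the run's mean over test compounds plus 3 SD, cut at about 23% in these data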;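 also: signal is peak over basal fluorescence ratio across the kinetic read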
CHRM1 agonist: agonists of human M1 muscarinic receptor; CHO-K1 hM1, Fluo-8 calcium fluorescence, agonist mode; 0% DMSO, 100% acetylcholine EC100; activation, % at 3 µM; 360,000 compounds, 0.33% hits; AID 588814;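 active = activation above the run's mean compound activation plus 3 SD, cut at about 16% in these data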;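 also: peak over basal fluorescence ratio within a 140 s kinetic read after compound addition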
M1 PAM: positive allosteric modulators of human M1 muscarinic receptor; P11229; CHO-K1 hM1, Fluo-8 calcium fluorescence, ACh EC20; 0% = ACh EC20, 100% = maximal ACh; activation, % at 3 µM; 360,000 compounds, 0.088% hits; AID 588819; in the data active = activation above about 19%, passing the limit was not always enough
CHRM5 PAM: potentiates acetylcholine response at human M5 receptor; CHO-K1 hM5, Fluo-8 calcium, ACh EC20 PAM; 0% = ACh EC20, 100% = ACh EC100; activation, % at 3 µM; 360,000 compounds, 0.3% hits; AID 624038;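 active = activation above the run cutoff, the mean activation of all test compounds plus 3 SD, cut at about 18% in these data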
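Assay system: CHO-K1 hM5 cells. Also added: acetylcholine at EC20 concentration, added after compound. Dosing: 3 µM, single dose. Times: compound preincubation 140 s before EC20 acetylcholine addition. Signal: Fluo-8 calcium fluorescence. Measure: % activation relative to EC20 and EC100 ACh responses. Repeats: singlicate, one well per test compound.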
Each line names hits and unclear results; the compound was inactive in the other large screens; ! = not confirmed by another sample.

COc1cc(/C=C2/CC/C(=C/c3ccc(O)c(OC)c3)C2=O)ccc1O	CHRM5 antagonist 36, M5 ag 25
COc1ccccc1/C=C/C(=O)c1cc(Br)ccc1OC(=O)c1ccco1	none
Cc1cc2ccccc2cc1C(=O)c1ccccc1	M1 PAM 28
Nc1c(-c2ccccc2)cnn1-c1cccc([N+](=O)[O-])c1	none
Cc1ccc(C2CC(=O)c3cnc(NC(=O)c4ccco4)nc3C2)cc1 (configuration not stated)	CHRM5 PAM 22.1
CCc1nc(SCC(=O)c2ccccc2)c2c(=O)n(C)c(=O)n(C)c2n1	none
COc1cc(/C=C2\SC(=Nc3ccccc3)NC2=O)cc(Cl)c1O	CHRM5 antagonist 45, M1 antag 50, M5 ag 64, CHRM1 agonist 79
C=CCc1cc(Cl)ccc1OCCOCCNC(C)CC (configuration not stated)	M1 antag 38
CCOC(=O)N1CCC(NCCNC(=O)c2ccc(Cl)cc2)CC1	CHRM1 agonist 22
CCOC(=O)N1CCN(C(=O)c2ccc3ccccc3c2)CC1	none
COc1ccc(NS(=O)(=O)c2ccc(C(=O)N3CCCCCC3)cc2)cc1	M5 ag 24, CHRM1 agonist 23
CCCOc1ccc(Cc2c(O)nc(SC)[nH]c2=O)cc1	none
Cc1cc(C)c(NC(=S)NC(NC(=O)c2ccccc2)C(Cl)(Cl)Cl)c(C)c1 (configuration not stated)	CHRM5 antagonist 27
O=c1c2c(-c3ccccc3)csc2nc2c3ccccc3c(NCCN3CCOCC3)nn12	M1 antag 92
O=C(NN1C(=O)C2C(c3ccccc3)C=CC(c3ccccc3)C2C1=O)c1cccc(Br)c1 (configuration not stated)	CHRM5 antagonist 36.9, M1 antag 81.4
COCCNC(=O)/C(C#N)=C/c1c(N2CCN(c3cccc(Cl)c3)CC2)nc2c(C)cccn2c1=O	none
CNc1snc(C)c1C(=O)OCC(=O)c1cc(F)ccc1OC	none
O=c1cc(-c2ccccc2)[nH][nH]1	none
Cc1ccc2cccc(S(=O)(=O)N3CCN(c4cccc(Cl)c4)CC3)c2n1	none
O=C(Nc1ccc(Oc2ccccc2)cc1)c1csc([C@H]2C[C@H](O)[C@@H](CO)O2)n1	M1 antag 31.6
Cc1ccc(CN2CCN(CCCn3cnc4c(OCc5ccccc5)ncnc43)CC2)cc1	M1 antag 46.8
C=CCc1cc(Cl)ccc1OCCCNC(C)C	none
CC(=O)O[C@H]1C[C@@]2(C)[C@@H](C[C@@H](O)[C@H]3[C@@]4(C)CC[C@@H](O)[C@@H](C)[C@@H]4CC[C@@]32C)/C1=C(\CCC=C(C)C)C(=O)O	CHRM5 antagonist 43.6!
O=C(CCNS(=O)(=O)c1ccc2nsnc2c1)N1CCN(c2ccncc2)CC1	M1 antag 61.8
CN(C)CC/C=C1\c2ccccc2Sc2cc(F)c(Cl)cc21	CHRM5 antagonist 100, M1 antag 100
COC(C[C@H]1O[C@@H]1[C@H](O)COCc1ccccc1)OC	none
O=C(CC1C=CCC1)Nc1ccccc1 (configuration not stated)	CHRM5 PAM 20.5
CC(C(=O)OCn1nnc2ccccc2c1=O)N1C(=O)c2ccccc2C1=O (configuration not stated)	none
CCCc1cc(=O)[nH]c(SCC(=O)c2cc(C)n(CC3CCCO3)c2C)n1 (configuration not stated)	none
COc1cc(-n2c(=O)c3ccccc3n(Cc3ccccc3)c2=O)cc(OC)c1OC	CHRM5 antagonist 29.8, CHRM5 PAM 29.5
Cc1ccccc1NS(=O)(=O)c1ccc2c(c1)NC(=O)CO2	none
Cc1cc(C)c2nc(N3CCCC(C(=O)NCCCN4CCOCC4)C3)sc2c1 (configuration not stated)	none
CCOc1ccc(C(=O)NCC(=O)OCc2cc([N+](=O)[O-])cc3c2OCOC3)cc1OCC	none
O=c1c2ccccc2nc(-c2ccccc2)n1Cc1ccc(Cl)cc1	none
O=C(COC(=O)Cn1cnc2ccccc2c1=O)NNC(=O)c1ccc(Br)cc1	none
CCNc1nnc(CCn2nc(C)c(Br)c2C)s1	CHRM5 PAM 24
COc1ccc(O)c(CN2CCN(C/C=C/c3ccccc3)CC2)c1	none
CC(=O)Nc1ccc(Sc2ncccc2C(=O)Nc2cc(Cl)cc(Cl)c2)cn1	none
Cc1cc(C)c2nc(N3CCC(C(=O)NCCCN4CC(C)CC(C)C4)CC3)sc2c1 (configuration not stated)	M1 antag 81.7
CCN(CC)S(=O)(=O)c1cccc(NC(=O)CNc2cccc(S(=O)(=O)N3CCOCC3)c2)c1	M1 antag 33.4
COc1ccc(NC(=O)c2ccco2)cc1N	CHRM5 PAM 20.1
CC1CCCCN1c1nc2nonc2nc1N1CCCCC1C (configuration not stated)	none
C[C@@H]1CN([C@H](C)CO)C(=O)CCCn2cc(nn2)CO[C@H]1CN(C)S(=O)(=O)c1ccc(F)cc1	none
c1ccc(COc2ncnc3c2ncn3CCCN2CCN(Cc3cccc4ccccc34)CC2)cc1	none
CC(C)=CCN1CCN(C/C(Cl)=C/c2ccccc2)CC1CCO (configuration not stated)	none
Cc1cccn2cc(CCNS(=O)(=O)c3ccc4c(c3)OCCO4)nc12	none
Cc1ccc(/C=C/C(=O)c2cc(Br)ccc2OC(=O)c2ccco2)cc1	CHRM5 PAM 21.2
c1ccc(-n2c3ccccc3c3ccccc32)cc1	CHRM5 PAM 18.6
CCN(CC)c1ccc2cc(-c3nc4ccccc4[nH]3)c(=O)oc2c1	CHRM5 antagonist 36.4, M1 antag 69.1, M5 ag 119.0, CHRM1 agonist 279.3
COc1ccc(N=C2SCC(=O)N2CCc2ccc(OC)c(OC)c2)cc1	none
O=C(NCCCN1CCOCC1)NC1CCCCC1	none
CC(C)CCNc1nc(N)c([N+](=O)[O-])c(NCCO)n1	CHRM5 PAM 19.2
Cc1nn(CC(=O)N2CCc3ccccc3C2)c(C)c1Cl	CHRM5 PAM 21.3
O=C(NCC(=O)N1CCN(C/C=C/c2ccccc2)CC1)c1ccc(Br)cc1	M1 antag 33, CHRM1 agonist 18
Cc1ccc(NC(=O)C2CCC(N3C(=O)C4CCCCC4C3=O)CC2)cc1 (configuration not stated)	none
CCN(CC)Cc1c(O)ccc2occ(C(=O)c3ccc(OC)cc3)c12	none
CCOC(=O)N1CCC(N2CCN(c3cc(C)ccc3C)CC2)CC1	CHRM5 antagonist 55, M1 antag 51
CC(=O)c1cccc(CN2CCC(C(=O)Nc3ccc(Oc4cccnc4)cc3)CC2)c1	M1 antag 30
COc1cccc(-c2ccc3c(c2)C2CC3CCN2C(=O)c2ccc(-c3ccccc3)cc2)c1 (configuration not stated)	none
COc1ccc(NC(=O)C2CC(c3ccccc3Cl)=NO2)cc1 (configuration not stated)	none
Cc1cccnc1CN1CCN(Cc2nc(C(c3ccccc3)c3ccccc3)no2)CC1	M1 antag 71
CC(=O)OCCCCCCCCCCC[N+]1(C)CCCCC1	M1 antag 65

High-throughput results from PubChem.
